Bioassay records deposited in PubChem by several laboratories.
Compounds with a hit are over-represented: about 1.6% of the library has one in this group of screens.
TCR CD3 inh = blocks the human TCR-CD3 interaction | TAMRA-labeled TCR probe fluorescence, biochemical | inhibition, % at 9.4 µM | 360,000 compounds, 0.37% hits | AID 651800; in the data active means inhibition above about 19%;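 further: recombinant mutant TCR 2C K166C tagged with TAMRA read by polarization; 0% = receptor in buffer alone and 100% = receptor with positive control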
eIF4H inh = inhibitors of RNA binding by human eIF4H; eIF4H fluorescence polarization binding assay; 290,000 compounds, 0.94% hits; Q15056; inhibition, % at 35 µM;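 further: calls also rest on retests at 20 µM and on dose response follow-up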
RBBP9 inh = blocks human serine hydrolase RBBP9. inhibition, % at 7.94 µM. 220,000 compounds, 0.2% hits. O75884. recombinant RBBP9, FP-Rh probe fluorescence polarization;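 active means inhibition above the campaign mean of all tested compounds plus 3 SD, cut at about 14% in these data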;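 further: plate controls were DMSO wells with RBBP9 for no effect and wells lacking RBBP9 protein for full effect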
Target sequence (O75884 whole entry, looked up): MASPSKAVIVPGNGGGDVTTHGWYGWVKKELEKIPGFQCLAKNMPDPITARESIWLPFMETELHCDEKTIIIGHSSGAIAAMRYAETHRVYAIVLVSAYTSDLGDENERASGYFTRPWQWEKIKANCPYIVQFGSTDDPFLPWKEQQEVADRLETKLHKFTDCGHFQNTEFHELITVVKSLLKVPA
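Test system: recombinant human RBBP9. Quantity: 2.5 µM RBBP9 dispensing solution, before mixing. Detection: FP readout at 525/598 nm. Reagent: Serine-hydrolase probe FP-Rh, 375 nM pre-mixing. Measure: % inhibition. Control set: DMSO-treated enzyme wells and wells lacking RBBP9. Buffer or medium: Tris-NaCl-Pluronic buffer, pH 8.0. Times: preincubation 30 min plus labeling 45 min at 25 °C.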
PABP1 MLLE inh = blocks PAM2 peptide binding to the PABP1 MLLE domain | 360,000 compounds, 0.36% hits | P11940 | inhibition, % at 20 µM | AID 588489 | GST-MLLE / FITC-PAM2 fluorescence polarization; in the data active means inhibition above about 35%, passing the limit was not always enough;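 further: plate controls were DMSO wells with GST-MLLE for no effect and wells lacking GST-MLLE protein for full effect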
PABP FP inh = PABP-poly(A) binding inhibition | calls only at 35 µM | 290,000 compounds, 1% hits | PABP-poly(A) RNA binding, fluorescence polarization | AID 2014 | P11940;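 further: calls also rest on retests at 20 µM and on dose response follow-up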
Starred values were filed as active, the others as inactive; i = inactive; / = not tested or not shown; + = active, no number. Unless noted, how the calls were made is not given here.

SMILES	TCR CD3 inh	eIF4H inh	RBBP9 inh	PABP1 MLLE inh	PABP FP inh
CCc1nn2c(=O)cc(COc3ccc(/C=C4\C(=N)N5N=C(C)SC5=NC4=O)cc3)nc2s1	8	70*	-1	-3	+
COC(=O)C1=C(C)N(Cc2cccc(C(F)(F)F)c2)C(=NCc2ccc3c(c2)OCO3)NC1c1cccc(F)c1 (stereo not given)	7	/	/	/	/
O=C(CC1CCCC1)N[C@@H](Cc1cccnc1)C(=O)N1CCC[C@H]1C(=O)NCCc1ccccc1Cl	-4	/	/	/	/
CCn1c2ccccc2c2nnc(SCc3ccccc3)nc21	1	-4	-1	1	i
Nc1nc2ncccc2cc1C(=O)NC1CC1	-4	/	/	/	/
O=C(CCc1ccc(O)c(O)c1)N/N=C/c1cc2c(cc1[N+](=O)[O-])OCO2	17	94*	/	15	+
COCCn1c(C)cc(C(=O)COC(=O)c2cc3c(s2)CCC3)c1C	-2	91*	-12	5	+
Cc1ccccc1NC(=O)N(C)[C@H]1C[C@H]2c3[nH]c4c(-c5ccccc5)cccc4c3CCN2C(=O)[C@H]1[C@H](C)O	-6	/	/	/	/
CCCCc1ccc(-c2csc(/C(C#N)=C\c3ccc(C)o3)n2)cc1	0	26	-7	-69	i
O=C(CN1C(=O)/C(=C/c2ccco2)SC1=S)Nc1ccc(O)c(C(=O)O)c1	-1	81*	/	-15	+
Cc1ccc(C(=O)NC2CCCCN(C)C2=O)c(C)c1 (stereo not given)	-2	/	/	/	/
CC(NS(=O)(=O)c1ccc2c(c1)oc(=O)n2C)c1ccccc1 (stereo not given)	-3	91	/	6	+
CCCc1nc2c(C)cc(Br)cn2c1Cc1ccsc1	4	/	/	43*	/
COC(=O)[C@]12C[C@H](CC(=O)NCC3CCCCC3)C(=O)N(Cc3ccccc3)C1=C[C@H](C(C)(C)C)O[C@@H]2C	-7	/	/	/	/
Cn1c(=O)c2c(ncn2CC(=O)N/N=C/C=C/c2ccco2)n(C)c1=O	5	99*	3	-1	+
CCn1cc(CCC(=O)Nc2ccc(Oc3cccnc3)cc2)c2ccccc21	-13	/	/	/	/
Cn1nc(-c2ccccc2)c(N2CCCCC2)cc1=O	4	-10	4	4	i
CCOC(=O)c1cnc2c3c(noc13)CCC2	-8	/	/	/	/
O=C(CN1C(=O)c2ccccc2C1=O)c1ccccc1	1	0	-5	7	i
CC1(C)CCCN(C(=O)c2coc(=O)c(Br)c2)C1	-1	89*	-8	6	+
COC(=O)[C@]12C[C@H](CC(=O)N3CCOCC3)C(=O)N(Cc3ccccc3)C1=C[C@H](C1CCCC1)O[C@@H]2C	1	/	/	/	/
C[C@H](CO)N1C[C@H](C)[C@@H](CN(C)C(=O)Nc2ccc(C(F)(F)F)cc2)OCc2cn(nn2)CCCC1=O	-8	/	/	/	/
COCCNC(=S)N/N=C(\C)c1ccc(O)cc1	-4	-3	-1	34	i
CC(Oc1ccc2ccc(=O)oc2c1)C(=O)NC(Cc1c[nH]c2ccc(O)cc12)C(=O)O (stereo not given)	7	87*	/	-14	i
C/C(=N\NC(N)=O)c1ccccc1Cl	3	106*	7	1	+
SMILES	TCR CD3 inh	eIF4H inh	RBBP9 inh	PABP1 MLLE inh	PABP FP inh
O=C(CC(Sc1ccccc1)c1cccs1)c1ccco1 (stereo not given)	-3	-4	-6	37*	i
COc1ccc(N=C2SC(CC(=O)Nc3ccccc3)C(=O)N2CCN2CCOCC2)cc1 (stereo not given)	7	+	-5	-4	+
Cc1ccc(C)n1-c1nccc(-c2ccco2)n1	9	54*	-7	-14	+
O=C(CSc1nc2[nH]ncc2c(=O)[nH]1)Nc1nccs1	7	+	7	/	+
C=C(C)C(=O)Nc1cccc(C2=NOC3(C2)C[C@@H](C(N)=O)N(C(=O)[C@H]2CCC(=O)N2)C3)c1 (stereo not given in full)	-1	103*	/	-3	i
O=C(NNC(=O)c1cc(F)c(F)cc1Cl)c1ccc(NS(=O)(=O)c2cccs2)cc1	5	/	/	6	/
COc1ccc([N+](=O)[O-])cc1/C=N/NC(=O)CNC(=O)C(c1ccccc1)c1ccccc1	2	84*	-6	-3	+
CCOc1cc(/C=C2\C(=O)N(c3nc(-c4ccc(Br)cc4)cs3)N=C2c2ccccc2)ccc1O	/	84*	-4	-77	i
Cc1cc(=O)[nH]c(SCC(=O)c2ccccc2)c1C#N	2	81*	-5	-66	+
